Mdm2-MdmX inh: inhibitors of human Mdm2-MdmX association, primary screen, cell-based, luminescence, split luciferase, SaOS-2, uHTS | SaOS-2 split-luciferase Mdm2/MdmX complementation | inhibition, % at 8 µM | 3% of 330,000 active | Protein Mdm4 (Homo sapiens) + E3 ubiquitin-protein ligase Mdm2 (Homo sapiens), …;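 active = inhibition of at least 50% at 8 µM in the primary screen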
VIM-2 inh: VIM-2 metallo-beta-lactamase inhibitors, primary screen, biochemical, epi-absorbance readout, Pseudomonas aeruginosa enzyme. inhibition, % at 5.6 µM. AID 1527, 2009. purified VIM-2, nitrocefin hydrolysis, epi-absorbance fluorescence. 0.89% of 290,000 active;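 active = inhibition above the mean of all tested compounds plus 3 SD, cutoff set per screening run, cut at about 7.5% in these data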;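 note: red hydrolysis product quenches plate fluorescence so inhibitors raise well fluorescence; 0% = enzyme with DMSO and 100% = DMSO without enzyme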
aSyn 5UTR inh: MLPCN primary screen, SNCA 5' untranslated region | alpha-synuclein 5'UTR reporter, inhibitor activity | inhibition, % (tested at 7.5 µM) | 0.82% of 300,000 active; in the data active = inhibition above about 60%; inconclusive = no clear call, values can overlap the other calls;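 note: H4 neuroglioblastoma cells stably carrying SNCA 5'UTR luciferase fusion; 0% = DMSO wells and 100% = positive control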
697 NFkB inh: inhibitors of PMA/ionomycin-induced NF-kB reporter, 697 cells, primary screen, B-cell NF-kB inhibitor project, cell-based, luminescence, uHTS. 697 B-cell NF-kB luciferase reporter, 16 h. 0.33% of 330,000 active. inhibition, % at 4 µM; in the data active = inhibition above about 35%
IMP-1 inhibitor: IMP-1 metallo-beta-lactamase inhibitors, primary screen, biochemical, epi-absorbance readout, Pseudomonas aeruginosa enzyme. 0.45% of 290,000 active. AID 1556, 2009. purified IMP-1, nitrocefin hydrolysis, epi-absorbance fluorescence. inhibition, % at 5.6 µM;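 active = inhibition above the mean plus 3 SD of all compounds in the same screening run, cut at about 4.5% in these data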;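 note: 0% = IMP-1 with DMSO and 100% = DMSO wells lacking enzyme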
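Material – recombinant IMP-1 enzyme, purified · Amount – IMP-1 0.2 nM before substrate addition · Medium – HEPES buffer pH 7.1 with ZnSO4 and Brij 35 · Timing – 25 °C, 15 min preincubation, 25 min reaction · Measured by – plate fluorescence quenching by hydrolysis product, ex 480/em 530 nm · Read-out – percent enzyme inhibition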
Jurkat NFkB inh: inhibitors of induced NF-kB luciferase reporter, primary screen, TCR NF-kB activation inhibitor project, cell-based, luminescence, uHTS; Jurkat, PMA/ionomycin-induced NF-kB luciferase reporter; inhibition, % at 4 µM; 0.53% of 330,000 active; in the data active = inhibition above about 50%
Mdm2-MdmX conf: Mdm2-MdmX complex disruptors, retested hits, confirmation, luminescence, single concentration; shares compounds with Mdm2-MdmX inh; Mdm2-MdmX binding, luminescent assay; inhibition, % at 8 µM; 55% of 10,000 active; in the data active = inhibition above about 40%
Full FLuc ctr: full-length luciferase signal inhibition, confirmation, counter-screen for Mdm2/MdmX interaction inhibitor project, cell-based, single concentration, SaOS-2. AID 504607, 2011. inhibition, % at 8 µM. 77% of 6,200 active. shares compounds with Mdm2-MdmX inh. SaOS-2 full-length luciferase counterscreen, luminescence;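 active = mean inhibition at 8 µM reaching about 37%, which flags the compound as non-specific, limit read from the data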;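 note: p53-null SaOS-2 cells with luciferase driven by a doxycycline-inducible promoter; compound on cells about two nights before reading with doxycycline added after day one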
The depositor's hits bear a star. Rows were chosen to be rich in hits. Some 4.7% of all compounds tested hit in one or more screens of this group.

What do the screens show for `Cc1ccccc1/C=N/Nc1ccnc2cc(Cl)ccc12`?
VIM-2 inh: -4; aSyn 5UTR inh: -52; IMP-1 inhibitor: -3

How did COc1ccc(OCCSCc2nnc(NC(=O)Nc3ccc(Cl)cc3)s2)cc1 do in these assays?
Mdm2-MdmX inh: 63*; VIM-2 inh: 0; aSyn 5UTR inh: 19; 697 NFkB inh: -31; IMP-1 inhibitor: -3; Jurkat NFkB inh: 1; Mdm2-MdmX conf: 3

What do the screens show for `CC1CN(c2nc(-c3ccc(Br)cc3)nnc2-c2ccccc2)CC(C)N1` (configuration not stated)?
Mdm2-MdmX inh: 81*; VIM-2 inh: -4; aSyn 5UTR inh: -28; 697 NFkB inh: -41; IMP-1 inhibitor: -1; Jurkat NFkB inh: -27; Mdm2-MdmX conf: 54*; Full FLuc ctr: 52*

Results for Oc1ccc(/C=N/Nc2nc(N3CCCCCC3)nc(N3CCCCCC3)n2)c(O)c1 ?
Mdm2-MdmX inh: 66*; VIM-2 inh: -5; aSyn 5UTR inh: 21; 697 NFkB inh: -19; IMP-1 inhibitor: -2; Jurkat NFkB inh: -19; Mdm2-MdmX conf: -13

Results for Cn1nnnc1N=N/C(=N/Nc1ccccc1)c1ccccc1 ?
Mdm2-MdmX inh: 86*; VIM-2 inh: -4; aSyn 5UTR inh: 104*; 697 NFkB inh: -40; IMP-1 inhibitor: -4; Jurkat NFkB inh: 38; Mdm2-MdmX conf: 85*; Full FLuc ctr: 49*

How did O=C1C2C(c3ccccc3)CC=CC2[C@H](c2ccc3ccccc3c2)N1Cc1ccccc1 (some centres not stated) do in these assays?
Mdm2-MdmX inh: 57*; aSyn 5UTR inh: 11; 697 NFkB inh: -85; Jurkat NFkB inh: 21; Mdm2-MdmX conf: 30

What do the screens show for `O=C1[C@@H](Oc2ccccc2)[C@@H](c2ccncc2)N1c1ccccc1`?
Mdm2-MdmX inh: 53*; 697 NFkB inh: 5; Mdm2-MdmX conf: 48*; Full FLuc ctr: 48*

How did COc1cccc(NC(=O)CN(C)C(=O)c2cc(-c3ccccc3)nc3ccccc23)c1 do in these assays?
Mdm2-MdmX inh: 18; aSyn 5UTR inh: -1; 697 NFkB inh: -3; Jurkat NFkB inh: -22

What do the screens show for `CCC(=O)Nc1nc(C)c(-c2csc(Nc3cccc(O)c3)n2)s1`?
Mdm2-MdmX inh: 73*; VIM-2 inh: -2; aSyn 5UTR inh: 3; 697 NFkB inh: 33; IMP-1 inhibitor: -4; Jurkat NFkB inh: 4; Mdm2-MdmX conf: 33

What do the screens show for `CCCC1/C(=N/O)CC(c2ccccc2)NC1c1ccccc1` (configuration not stated)?
Mdm2-MdmX inh: 59*; VIM-2 inh: -5; aSyn 5UTR inh: 2; 697 NFkB inh: 19; IMP-1 inhibitor: -3; Jurkat NFkB inh: -17; Mdm2-MdmX conf: 62*; Full FLuc ctr: 64*

What do the screens show for `O=C(COC(=O)CSc1ccc([N+](=O)[O-])cc1)NCCCc1ccccc1`?
Mdm2-MdmX inh: -4; VIM-2 inh: -1; aSyn 5UTR inh: -12; 697 NFkB inh: -1; IMP-1 inhibitor: -2; Jurkat NFkB inh: -4

What do the screens show for `Oc1ccccc1N1CCN(c2ncnc3scc(-c4ccccc4)c23)CC1`?
Mdm2-MdmX inh: 59*; VIM-2 inh: -2; aSyn 5UTR inh: 25; 697 NFkB inh: 6; IMP-1 inhibitor: 1; Jurkat NFkB inh: 2; Mdm2-MdmX conf: 30

What do the screens show for `COc1ccc(OCC(=O)Nc2ccccc2-c2ccccc2)cc1`?
Mdm2-MdmX inh: 53*; VIM-2 inh: 0; aSyn 5UTR inh: 21; 697 NFkB inh: -30; IMP-1 inhibitor: -3; Jurkat NFkB inh: 31; Mdm2-MdmX conf: 59*; Full FLuc ctr: 62*

How did CCCCN(c1ccc(C(=O)OC)cc1)S(=O)(=O)c1ccccc1 do in these assays?
Mdm2-MdmX inh: 62*; VIM-2 inh: 0; aSyn 5UTR inh: -10; 697 NFkB inh: -9; IMP-1 inhibitor: -4; Jurkat NFkB inh: 2; Mdm2-MdmX conf: 2

What do the screens show for `O=C(Nc1cccnc1Cl)c1cc(-c2ccc(Cl)cc2)on1`?
Mdm2-MdmX inh: 54*; VIM-2 inh: -2; aSyn 5UTR inh: -47; 697 NFkB inh: 11; IMP-1 inhibitor: -5; Jurkat NFkB inh: -3; Mdm2-MdmX conf: -2

What do the screens show for `COCCNC(=S)NCc1ccc2[nH]c3c(c2c1)CCCC3`?
Mdm2-MdmX inh: -12; VIM-2 inh: 4; aSyn 5UTR inh: 33; 697 NFkB inh: -19; IMP-1 inhibitor: 0; Jurkat NFkB inh: 11

Results for CCc1ccc(NC(=S)/N=C(\N)Nc2nc(C)c3cc(CC)ccc3n2)cc1 ?
Mdm2-MdmX inh: 63*; VIM-2 inh: -5; aSyn 5UTR inh: 16; 697 NFkB inh: 10; IMP-1 inhibitor: -3; Jurkat NFkB inh: 28; Mdm2-MdmX conf: 60*; Full FLuc ctr: 60*

Results for Cc1ccccc1OCc1nc2ccccc2c(=O)n1/N=C/c1cn[nH]c1-c1ccc(Br)cc1 ?
Mdm2-MdmX inh: 69*; VIM-2 inh: -3; aSyn 5UTR inh: 8; 697 NFkB inh: -15; IMP-1 inhibitor: -4; Jurkat NFkB inh: 7; Mdm2-MdmX conf: 24

Results for Cc1cc(C)n2nc(N)c(N=Nc3ccccc3)c2n1 ?
Mdm2-MdmX inh: 18; VIM-2 inh: 5; aSyn 5UTR inh: -46; 697 NFkB inh: 4; IMP-1 inhibitor: -3; Jurkat NFkB inh: -5

Results for COC1=CC(=O)c2ccccc2C1=O ?
Mdm2-MdmX inh: 51*; 697 NFkB inh: -26; Jurkat NFkB inh: 28; Mdm2-MdmX conf: 11

How did c1csc(CNc2ncnc3ccc(-c4ccc5c(c4)OCCO5)cc23)c1 do in these assays?
Mdm2-MdmX inh: 38; 697 NFkB inh: -7; Jurkat NFkB inh: 3

How did O=C(O)c1cc2c(cn1)[nH]c1ccccc12 do in these assays?
Mdm2-MdmX inh: -6; VIM-2 inh: 0; aSyn 5UTR inh: 1; 697 NFkB inh: -1; IMP-1 inhibitor: 0; Jurkat NFkB inh: 1
